Source: PubChem
PglD inh – PglD (C. jejuni) enzyme inhibition; purified PglD enzyme, DTNB colorimetric CoA detection; 360,000 tested, 0.098% active; inhibition, % at 12.5 µM; in the data active means inhibition above about 16%, passing the limit was not always enough
PGC1a acetyl inh – PGC1a acetylation modulation, inhibitor mode | U2OS PGC1a acetylation, AlphaScreen anti-acetyl-lysine; with virally co-expressed GCN5 acetyltransferase | inhibition, % at 15.6 µM | 350,000 tested, 0.17% active | AID 651687;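 active means every replicate shows inhibition of at least 40%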;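 further: 0% = neutral control wells and 100% = positive control wells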
Vif imaging – inhibitors of HIV Vif. inhibition, % at 7.49 µM. HEK293T cells, Vif self-association by quenched fluorescence, imaging, 24 h. 340,000 tested, 0.35% active. AID 602346; in the data active means inhibition above about 50%, passing the limit was not always enough
FGF22 binding – FGF22 (human) thermal shift binding; activity (Tm shift, normalised), % at 9.99 µM; 340,000 tested, 1.5% active; AID 651658; recombinant FGF22 thermal shift, SYPRO orange fluorescence; percent of sucrose octasulfate shift, DMSO zero;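 active means mean Tm shift, scaled 0 neutral to 100 positive control, at about 1.3% or above, every replicate too, limit read from the data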
Target sequence (Q9HCT0 whole entry, looked up): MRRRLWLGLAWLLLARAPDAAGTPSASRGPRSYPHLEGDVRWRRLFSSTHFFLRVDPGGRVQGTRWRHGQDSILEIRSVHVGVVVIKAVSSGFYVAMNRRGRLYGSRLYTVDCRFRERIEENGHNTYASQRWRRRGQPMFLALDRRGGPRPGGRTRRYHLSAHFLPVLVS
Cneo AK release – causes C. neoformans cell lysis. adenylate kinase release luminescence, 4 h; normalised: neutral wells 0, clomiphene wells 100. lysis activity, % at 15 µM. 360,000 tested, 0.2% active. AID 651654;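 active means mean lysis activity across replicates of at least 80%, whatever share of replicates individually reach that level; inactive means mean lysis activity below 80%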
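Test system: log-phase Cryptococcus neoformans yeast cells; Quantity: yeast cell density of 5 × 10^6 cells/mL; Buffer or medium: YPD; Doses: single compound concentration per well; Timing: 4 h at 37 °C static, read 1 h later; Measured by: AK luminescence; Read-out basis: lysis from increased AK signal; Control set: Clomiphene as positive control.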
Ecoli rRNA inh – inhibits bacterial ribosomal RNA function over humanized ribosomes | E. coli WT GFP vs humanized-ribosome RFP mutants, fluorescence, 24 h; stronger effect = lower value; DMSO median 0, no signal -100 | GFP signal change (wild-type ribosome), % (test concentration not listed) | 350,000 tested, 1.6% active | AID 720706;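 active means significant combined selectivity score with lowered wild-type GFP, culture density cut under 30%, mutant RFP and density less affected; inactive means any of these conditions unmet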
Active calls of the source: *. In the library only some 2.9% were active in any assay of this set; here they are far more common.

For Cc1c(CCCl)c(Cl)n2c(nc3ccccc32)c1C#N the results were Vif imaging 60.8*, FGF22 binding -0.1 and Ecoli rRNA inh 2.0.
For Cc1ccccc1OCC(=O)NNC(=O)CCN1C(=O)c2ccccc2C1=O the results were PglD inh -0.3, PGC1a acetyl inh 11.0, Vif imaging 26.8, FGF22 binding 43.1*, Cneo AK release -3.6 and Ecoli rRNA inh 13.8.
`CC12CCC(/C(=C/NNc3ccc([N+](=O)[O-])cc3[N+](=O)[O-])C1=O)C2(C)C` (configuration not stated) gave PglD inh -5.4, PGC1a acetyl inh 8.5, Vif imaging -2.3, FGF22 binding -0.2, Cneo AK release -0.8 and Ecoli rRNA inh -23.2*.
For CCN(c1ccccc1)S(=O)(=O)c1ccc(OC)c(NC(=O)c2ccco2)c1 the results were PglD inh 1.5, PGC1a acetyl inh -5.8, Vif imaging -1.4, FGF22 binding 43.1*, Cneo AK release -2.2 and Ecoli rRNA inh -19.2*.
For COc1ccc(-c2cc(C(=O)N(C)Cc3cccc(OC)c3OC)c3ccccc3n2)cc1OC the results were PglD inh 0.4, PGC1a acetyl inh -2.4, Vif imaging 1.1, FGF22 binding -0.2, Cneo AK release -2.7 and Ecoli rRNA inh -28.0*.
CCCc1cn(CC[C@H]2CC[C@@H](NC(=O)Cc3cccnc3)[C@H](CO)O2)nn1 was read as PglD inh -0.6, PGC1a acetyl inh 0.5, FGF22 binding -0.2, Cneo AK release 51.3 and Ecoli rRNA inh 1.3.
`Cc1cc(C)n2nc(SCC(=O)N(Cc3ccccc3)C3CCS(=O)(=O)C3)nc2n1` (configuration not stated) gave PGC1a acetyl inh 5.4, Vif imaging -9.1, FGF22 binding 42.9* and Ecoli rRNA inh 13.3.
COc1ccc(OCC(=O)Nc2ccc(NC(=O)c3ccco3)cc2)cc1 was read as PglD inh 0.3, PGC1a acetyl inh 13.7, Vif imaging 22.5 and Cneo AK release 0.8.
Screening CN1[C@H](C(=O)Nc2ccccc2)[C@@H](CO)[C@@H]2Cn3c(ccc(-c4ccccc4)c3=O)[C@@H]21 returned PglD inh -1.1, FGF22 binding -0.2, Cneo AK release 1.2 and Ecoli rRNA inh -2.9.
For COc1cccc(-c2cc(NC=O)c3ncc(-c4cc(OC)c(OC)c(OC)c4)n3c2)c1 the results were PglD inh -2.9, PGC1a acetyl inh -47.4, Vif imaging 76.8*, FGF22 binding 0.1, Cneo AK release 1.0 and Ecoli rRNA inh 5.1.
CC1=C(C(=O)Nc2cccc([N+](=O)[O-])c2)C2(CCC(C)CC2)OC1=O (configuration not stated) was read as Vif imaging 2.1 and FGF22 binding 43.9*.
Screening COc1ccc(/C=N/Nc2cc(C)nc3ccc(OC)cc23)c(OC)c1 returned PglD inh -30.2, Vif imaging 92.3*, FGF22 binding -0.3, Cneo AK release -1.0 and Ecoli rRNA inh -50.2.
CO[C@@H]1CC[C@H]2CCN(C)C(=O)CCCN(C)C(=O)c3cccc(C#N)c3OC[C@@H]1O2 was read as PglD inh -0.3, FGF22 binding 0.2, Cneo AK release 4.3 and Ecoli rRNA inh -0.6.
CCC(C)/C(C)=N/NC(=O)c1cn(-c2ccccc2)nc1-c1ccccc1 (configuration not stated) was read as Vif imaging 11.9.
Screening COc1ccc2nc(C)cc(N/N=C/c3ccccc3)c2c1 returned PglD inh -0.1, PGC1a acetyl inh 36.0, Vif imaging -12.9 and Cneo AK release -0.4.
For Cc1occc1C(=O)NNC(=S)Nc1cccc([N+](=O)[O-])c1 the results were PglD inh -4.5, Vif imaging 13.8, Cneo AK release 1.5 and Ecoli rRNA inh -19.0*.
`CN1CCN(C(=O)C[C@H]2CC[C@H]3[C@@H](COC[C@@H](O)CN3S(=O)(=O)c3cccc(Cl)c3)O2)CC1` gave PglD inh -0.4, PGC1a acetyl inh 1.3, FGF22 binding -0.1, Cneo AK release -0.4 and Ecoli rRNA inh 2.3.
For CCCc1ccc(C(C)NC(=S)NCc2ccc(F)cc2)cc1 (configuration not stated) the results were PglD inh -2.7, PGC1a acetyl inh 2.6, Vif imaging -6.2, FGF22 binding 0.1 and Cneo AK release 47.5.
For CN(C)CCN(Cc1ccco1)C(=O)c1cc2c(Cl)nc3ccccc3c2s1 the results were Vif imaging -0.5, FGF22 binding -0.3 and Ecoli rRNA inh -33.4*.
For COc1ccc(-c2cnc3c(c2)C(=O)N([C@@H](C)CO)C[C@@H](C)[C@H](CN(C)C(=O)C2CCC2)O3)cc1 the results were PglD inh 0.9, PGC1a acetyl inh 16.7, FGF22 binding -0.2, Cneo AK release 0.5 and Ecoli rRNA inh 0.5.
For COc1ccccc1NS(=O)(=O)c1ccc(C(=O)NCCCN2CCOCC2)cc1 the results were PglD inh -0.1, PGC1a acetyl inh -2.0, Vif imaging 89.2*, FGF22 binding -0.1 and Ecoli rRNA inh 13.4.
For O=C(Cc1ccccc1)N1CC2(C1)[C@H](c1ccccc1)[C@H](CO)N2C(=O)Cc1ccccc1 the results were PGC1a acetyl inh -5.6, FGF22 binding 0.0 and Ecoli rRNA inh 1.1.
`Cc1nn(-c2ccccc2)c(C)c1C(=O)OC(C)C(=O)Nc1ccc(C(N)=O)cc1` (configuration not stated) gave PglD inh 7.0, PGC1a acetyl inh -8.8, Vif imaging -3.1, FGF22 binding 43.0*, Cneo AK release 4.8 and Ecoli rRNA inh 3.5.
`O=C1N=C(N2CCCC2C(=O)O)S/C1=C\c1ccco1` (configuration not stated) gave PGC1a acetyl inh 5.0, Vif imaging -3.8, FGF22 binding 42.9* and Ecoli rRNA inh 24.3.
Screening CCCn1nc2cc(C(=O)NCc3ccc(OC(F)(F)F)cc3)ccc2c1OCC returned PglD inh -1.2, Vif imaging -3.9, FGF22 binding 43.0*, Cneo AK release -0.8 and Ecoli rRNA inh -8.1.
For CCCC(=O)Nc1ccc(NC(=O)c2cccs2)cn1 the results were PglD inh -0.9, PGC1a acetyl inh 4.4, Vif imaging -2.2 and Cneo AK release -1.7.
CCn1c(SCC(=O)Nc2ccc(Cl)cc2)nc2nc3c(cc2c1=O)CCCC3 was read as PglD inh -1.4, PGC1a acetyl inh -8.9, Vif imaging -6.2 and Cneo AK release -0.4.
For C[C@@H]1CN([C@H](C)CO)S(=O)(=O)c2ccc(C#CCN(C)C)cc2O[C@H]1CN(C)Cc1ccc2c(c1)OCO2 the results were PglD inh 6.3, PGC1a acetyl inh -28.8, FGF22 binding 0.4, Cneo AK release -0.2 and Ecoli rRNA inh -3.4.
For COc1ccc(Br)cc1/C=C/C(=O)NC(=S)Nc1ccc(Cl)c(C(=O)O)c1 the results were Vif imaging -0.7, FGF22 binding 0.0 and Ecoli rRNA inh -3.7.
For CCCN1[C@@H]2Cn3c(ccc(C4=CCCC4)c3=O)[C@H]1[C@@H](C(=O)NCCOC)[C@@H]2CO the results were PglD inh -4.1, FGF22 binding 0.0, Cneo AK release 1.6 and Ecoli rRNA inh -0.5.
